Measured values as given in ChEMBL document CHEMBL4390679 (J Med Chem, 2019).
The source made the active and inactive calls. No cut-off for these calls is given here. Starred links: 1 amine or outer side, 2 acyl side, 3 side chain; linkers in the order of their positions; H or OH if unused. Positions of bridges follow the written chain, without caps; N, C: chain ends. Non-standard residues stand in square brackets, D forms with d. Residues, ends and D or L forms follow the SMILES beside them. Abu(4-yl) = O=C([C@H](CC[*:3])N[*:1])[*:2]; N(4-F-Bzl)Gly = O=C(O)CNCc1ccc(F)cc1; X1 = O=C(CN(CCCO)[*:1])[*:2]

Tests used:
Oxytocin receptor [1] = target: T1, Oxytocin receptor (Homo sapiens, UniProt P30559); test: Agonist activity at recombinant human OTR expressed in HEK293 cells assessed as increase in intracellular calcium level measured at 3 secs interval for 5 mins by fura-2/AM dye based micro spectrofluorometric method; type: functional, cell-based
T1 sequence (P30559 whole entry): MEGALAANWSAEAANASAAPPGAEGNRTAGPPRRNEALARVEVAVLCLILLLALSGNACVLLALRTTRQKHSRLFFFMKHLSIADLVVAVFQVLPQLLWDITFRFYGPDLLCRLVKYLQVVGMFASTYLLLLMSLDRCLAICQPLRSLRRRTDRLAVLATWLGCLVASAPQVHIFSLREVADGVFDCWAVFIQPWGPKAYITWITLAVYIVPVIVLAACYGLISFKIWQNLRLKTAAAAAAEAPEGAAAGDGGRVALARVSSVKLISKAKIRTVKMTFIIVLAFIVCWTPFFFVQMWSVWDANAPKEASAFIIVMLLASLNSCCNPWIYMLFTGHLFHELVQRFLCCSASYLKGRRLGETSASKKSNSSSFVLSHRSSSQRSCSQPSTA

Oxytocin receptor [2] = target: T1, Oxytocin receptor; test: Displacement of [3H]OT from recombinant human OTR expressed in HEK293 cell membranes measured after 1 hr
Vasopressin V1a receptor = Vasopressin V1a receptor (Homo sapiens, UniProt P37288); test: Agonist activity at recombinant human V1a receptor expressed in HEK293 cells assessed as increase in intracellular calcium level measured at 3 secs interval for 5 mins by fura-2/AM dye based micro spectrofluorometric method; type: cell-based
Sequence of Vasopressin V1a receptor (P37288 whole entry): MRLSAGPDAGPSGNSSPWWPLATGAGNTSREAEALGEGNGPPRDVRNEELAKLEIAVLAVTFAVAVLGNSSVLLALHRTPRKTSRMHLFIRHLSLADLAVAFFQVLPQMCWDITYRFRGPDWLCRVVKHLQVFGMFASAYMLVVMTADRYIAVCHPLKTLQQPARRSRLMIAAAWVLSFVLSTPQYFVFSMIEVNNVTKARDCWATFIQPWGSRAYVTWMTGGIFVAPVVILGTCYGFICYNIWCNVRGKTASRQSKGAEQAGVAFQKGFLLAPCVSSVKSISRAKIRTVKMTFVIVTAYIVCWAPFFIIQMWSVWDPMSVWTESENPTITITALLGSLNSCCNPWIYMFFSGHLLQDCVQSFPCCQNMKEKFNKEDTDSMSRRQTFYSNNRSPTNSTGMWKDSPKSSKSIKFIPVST

Vasopressin V1b receptor = target: T2, Vasopressin V1b receptor (Homo sapiens, UniProt P47901); test: Agonist activity at recombinant human V1b receptor expressed in HEK293 cells assessed as increase in intracellular calcium level measured at 3 secs interval for 5 mins by fura-2/AM dye based micro spectrofluorometric method; type: cell-based
T2 sequence (P47901 whole entry): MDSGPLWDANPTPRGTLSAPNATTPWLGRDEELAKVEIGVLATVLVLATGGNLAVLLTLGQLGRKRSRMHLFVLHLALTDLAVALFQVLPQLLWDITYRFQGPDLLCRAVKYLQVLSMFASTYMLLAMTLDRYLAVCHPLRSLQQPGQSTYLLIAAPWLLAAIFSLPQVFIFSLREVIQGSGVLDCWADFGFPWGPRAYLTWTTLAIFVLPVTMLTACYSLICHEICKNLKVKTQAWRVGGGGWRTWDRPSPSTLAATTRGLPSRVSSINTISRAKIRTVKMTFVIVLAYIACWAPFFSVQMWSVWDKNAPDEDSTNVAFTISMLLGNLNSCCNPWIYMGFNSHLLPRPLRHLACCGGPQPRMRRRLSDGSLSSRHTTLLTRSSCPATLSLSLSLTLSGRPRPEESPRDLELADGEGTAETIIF

Homo sapiens [3] = organism: Homo sapiens; test: Selectivity ratio of EC50 for recombinant human V1a receptor expressed in HEK293 cells to EC50 for recombinant human OTR expressed in HEK293 cells; type: cell-based
Summary of the method: (§1)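 Agonist response measured in HEK-293 cells stably expressing human OTR, V1aR or V1bR, loaded with 1 µM fura-2/AM for 30 min at 37 °C, washed in HEPES-buffered saline pH 7.4. F340/F380 ratio read every 3 s for 5 min at 37 °C, normalized to baseline and to maximal OT (OTR) or AVP (V1aR, V1bR) response; EC50 taken from these curves. n = 3, 20 cells per dish.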

Homo sapiens [4] = organism: Homo sapiens; test: Selectivity ratio of EC50 for recombinant human V1b receptor expressed in HEK293 cells to EC50 for recombinant human OTR expressed in HEK293 cells; type: cell-based; summary of the method: as §1
Mus musculus [5] = test: Cognition enhancing effect in CD38 knock out Slc:ICR mouse sire model of autism spectrum disorder assessed as latency time to retrieve pups by sires at 100 ng/ml, ip administered as single dose measured after 30 mins by parental retrieval test (reference value: 600 sec); type: functional
Mus musculus [6] = test: Cognition enhancing effect in CD38 knock out Slc:ICR mouse sire model of autism spectrum disorder assessed as latency time to retrieve pups by sires at 100 ng/ml, ip administered as single dose measured after 5 hrs by parental retrieval test (reference value: 233 +/- 68 sec); type: functional
Mus musculus [7] = test: Cognition enhancing effect in CD38 knock out Slc:ICR mouse sire model of autism spectrum disorder assessed as latency time to retrieve pups by sires at 100 ng/ml, ip administered as single dose measured after 12 hrs by parental retrieval test (reference value: 233 +/- 68 sec); type: functional
Mus musculus [8] = test: Cognition enhancing effect in CD38 knock out Slc:ICR mouse sire model of autism spectrum disorder assessed as latency time to retrieve pups by sires at 100 ng/ml, ip administered as single dose measured after 24 hrs by parental retrieval test (reference value: 233 +/- 68 sec); type: functional
Mus musculus [9] = test: Antidepressant-like activity in CD38KOCC Slc:ICR mouse model of autism spectrum disorder assessed as immobility time at 100 ng/ml, ip administered as single dose for 30 mins prior to testing measured for last 4 mins of 6 mins test by tail suspension test (reference value: 74.2 +/- 2.9 sec); type: functional
Mus musculus [10] = test: Cognition enhancing effect in CD38KOCC Slc:ICR mouse model of autism spectrum disorder assessed as sucrose consumption over water at 100 ng/ml, ip administered as single dose measured after 60 mins relative to control (reference value: 0.46 +/- 0.04); type: functional
Mus musculus [11] = test: Cognition enhancing effect in CD38KOCC Slc:ICR mouse model of autism spectrum disorder assessed as increase in sucrose consumption over water at 100 ng/ml, ip administered as single dose measured after 24 hrs; type: functional, organism-based
[12] = Plasma concentration in Slc:ICR mouse at 100 ng/g, iv measured immediately by LC-MS/MS analysis; type: ADME, organism-based; settings: in vivo
Summary of the method: (§2)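 Male ICR mice (30 g) were given 100 ng/g i.v. via the tail vein. Blood was taken by cardiac puncture immediately and at 5, 15 and 30 min; CSF was taken at 30 min or 12 h. Plasma was deproteinized with acetonitrile/methanol 1:1 containing [13C6,15N]OT internal standard and analysed by LC-MS/MS (C8 column, SRM).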

[13] = Half life in Slc:ICR mouse plasma during fast phase at 100 ng/g, iv measured for 15 mins by LC-MS/MS analysis; type: ADME, organism-based; summary of the method: as §2
[14] = Half life in Slc:ICR mouse plasma during slow phase at 100 ng/g, iv measured for 15 to 60 mins by LC-MS/MS analysis; type: ADME, organism-based; summary of the method: as §2
[15] = Drug level in Slc:ICR mouse cerebrospinal fluid at 100 ng/g, iv measured after 30 mins by LC-MS/MS analysis; type: ADME, organism-based; settings: Slc:ICR, cerebrospinal fluid, 100 ng/g, read-out: Drug uptake; summary of the method: as §2
[16] = Drug level in Slc:ICR mouse cerebrospinal fluid at 100 ng/g, iv measured after 12 hrs by LC-MS/MS analysis; type: ADME, organism-based; settings: Slc:ICR, cerebrospinal fluid, 100 ng/g, read-out: Drug uptake; summary of the method: as §2
[17] = Stability in mouse plasma assessed as parent compound remaining at 50 ng/ml measured after 2 hrs by LC-MS/MS analysis; type: ADME, cell-free; settings: read-out: Stability
Summary of the method: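 Pooled mouse plasma spiked to a final 50 ng/mL was incubated at 37 °C for 1–120 min, quenched with acetonitrile/methanol 1:1 plus internal standard, and analysed by LC-MS/MS. Percent of the initial concentration was calculated; 85–115% was taken as acceptable.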

[18] = target: T3, Oxytocin receptor (Homo sapiens) (UniProt P30559); test: Displacement of [3H]OT from recombinant human OTR expressed in HEK293 cell membranes assessed as association rate constant for [3H]OT binding
T3 sequence (whole entry): T1 sequence (P30559 whole entry)
Summary of the method: (§3)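 Membranes from HEK-293 cells stably expressing human OTR (5 µg/well) in 50 mM Tris, 10 mM MgCl2, 0.1% BSA, pH 7.4. [3H]OT added at 200 pM, 500 pM and 1 nM; bound and free separated by rapid filtration at multiple time points to build association curves. Kon and Koff fitted; t1/2 from Koff = ln2/t1/2. Two experiments, each in duplicate.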

[19] = target: T3, Oxytocin receptor (Homo sapiens); test: Displacement of [3H]OT from recombinant human OTR expressed in HEK293 cell membranes assessed as dissociation rate constant for [3H]OT binding; summary of the method: as §3
[20] = target: T3, Oxytocin receptor (Homo sapiens); test: Displacement of [3H]OT from recombinant human OTR expressed in HEK293 cell membranes assessed as dissociation half life for [3H]OT binding; summary of the method: as §3
Mus musculus [21] = test: Antidepressant-like activity in CD38KOCC Slc:ICR mouse model of autism spectrum disorder assessed as decrease in immobility time at 100 ng/ml, ip administered as single dose for 24 hrs prior to testing measured for last 4 mins of 6 mins test by tail suspension test

Row | Compound | EC50 (Oxytocin receptor [1]) [nM] | Ki (Oxytocin receptor [2]) [nM] | EC50 (Vasopressin V1a receptor) [nM] | EC50 (Vasopressin V1b receptor) [nM] | Ratio EC50 (Homo sapiens [3]) | Ratio EC50 (Homo sapiens [4]) | further results
1 | CC[C@H](C)[C@@H]1NC(=O)[C@H](Cc2ccc(O)cc2)NC(=O)[C@@H](N)CCSC[C@@H](C(=O)N(CC(=O)N[C@@H](CC(C)C)C(=O)NCC(N)=O)Cc2ccc(F)cc2)NC(=O)[C@H](CC(N)=O)NC(=O)[C@H](CCC(N)=O)NC1=O (H-[Abu(4-yl)]YIQNC[N(4-F-Bzl)Gly]LG-NH2; thioether 1-6) | 0.089 | 0.9 | 4 | 0.8 | 45 | 9 | 
2 | CC[C@H](C)[C@@H]1NC(=O)[C@H](Cc2ccc(O)cc2)NC(=O)[C@@H](N)CCSC[C@@H](C(=O)N(CCCO)CC(=O)N[C@@H](CC(C)C)C(=O)NCC(N)=O)NC(=O)[C@H](CC(N)=O)NC(=O)[C@H](CCC(N)=O)NC1=O (H-[Abu(4-yl)]YIQNC[X1]LG-NH2; thioether 1-6) | 0.15 | 3 | > 10 | > 10 | > 66.6 | > 66.6 | 
3 | CC[C@H](C)[C@@H]1NC(=O)[C@H](Cc2ccc(O)cc2)NC(=O)[C@@H](N)CSSC[C@@H](C(=O)N(CC(=O)N[C@@H](CC(C)C)C(=O)NCC(N)=O)Cc2ccc(F)cc2)NC(=O)[C@H](CC(N)=O)NC(=O)[C@H](CCC(N)=O)NC1=O (H-CYIQNC[N(4-F-Bzl)Gly]LG-NH2; disulfide 1-6) | 0.028 | 0.51 | 2.2 | 0.5 | 75.3 | 17.5 | Time (Mus musculus [5]): 297 s; Time (Mus musculus [6]): 381 s; Time (Mus musculus [7]): 155 s; Time (Mus musculus [8]): 413 s; Time (Mus musculus [9]): 149.5 s; Ratio (Mus musculus [10]): 0.79; Activity (Mus musculus [11]): inactive; Cp [12]: 118 ng/mL; half-life [13]: 2.84 min; half-life [14]: 2.86 min; concentration at 0.5 h [15]: 0.1 ng/mL; concentration at 12 h [16]: 0.38 ng/mL; remaining at 2 h, 50 ng/ml [17]: 85 to 115%; K [18]: 1.05 ×10⁸ /M/min; K [19]: 0.1 min⁻¹; T1/2 [20]: 6.38 min; Activity (Mus musculus [21]): inactive
